From publication PMC3187937 (Biochemistry, 2011)
Where “and” joins values, the source holds several entries; their conditions need not be identical. Equal values may be shown once. Read-outs that look alike come from different tables or passages of the source.

How the values were obtained:
[1] = target: T1, purified R. capsulatus wild-type cyt bc1 (Rhodobacter capsulatus, UniProt D5ANZ3); assay: Zn^2+ inhibition kinetics of DBH2:cyt c reductase activity, wild-type enzyme; format: biochemical; settings: 40 mM Tris-HCl buffer pH 7.5, single homogeneous inhibition site fit, free Zn^2+
T1 sequence (D5ANZ3 1-437): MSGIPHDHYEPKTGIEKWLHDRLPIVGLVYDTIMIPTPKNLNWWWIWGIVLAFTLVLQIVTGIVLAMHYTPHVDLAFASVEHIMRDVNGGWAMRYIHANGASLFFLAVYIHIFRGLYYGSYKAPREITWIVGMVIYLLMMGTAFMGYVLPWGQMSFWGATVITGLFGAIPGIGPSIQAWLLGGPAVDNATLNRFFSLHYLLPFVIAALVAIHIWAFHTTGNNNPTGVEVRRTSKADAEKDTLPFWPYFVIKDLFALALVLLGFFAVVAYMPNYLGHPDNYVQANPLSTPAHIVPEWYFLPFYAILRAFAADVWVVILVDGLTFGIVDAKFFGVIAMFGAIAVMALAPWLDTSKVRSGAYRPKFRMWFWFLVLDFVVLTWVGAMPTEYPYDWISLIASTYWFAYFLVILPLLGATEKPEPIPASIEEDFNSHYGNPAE
T1 sequence (D5ANZ2 1-191 partner): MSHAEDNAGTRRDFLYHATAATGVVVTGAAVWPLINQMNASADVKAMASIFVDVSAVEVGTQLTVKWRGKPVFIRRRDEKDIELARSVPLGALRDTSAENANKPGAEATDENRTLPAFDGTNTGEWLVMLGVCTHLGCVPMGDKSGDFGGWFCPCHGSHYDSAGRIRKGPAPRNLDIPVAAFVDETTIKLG
T1 sequence (D5ANZ4 22-279 partner): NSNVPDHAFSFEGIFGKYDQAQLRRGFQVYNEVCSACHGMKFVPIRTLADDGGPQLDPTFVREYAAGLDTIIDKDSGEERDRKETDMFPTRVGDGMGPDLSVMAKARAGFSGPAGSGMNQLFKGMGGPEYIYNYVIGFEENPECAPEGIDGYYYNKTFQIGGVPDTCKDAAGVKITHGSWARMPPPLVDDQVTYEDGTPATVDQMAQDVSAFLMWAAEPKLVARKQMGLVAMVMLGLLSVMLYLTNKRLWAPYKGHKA

[2] = target: chicken cyt bc1; settings: avian; ref [25]; cited from earlier work
[3] = target: T2, hemes of R. capsulatus cyt bc1 (Rhodobacter capsulatus, UniProt D5ANZ3)
T2 sequence (D5ANZ3 1-437): T1 sequence (D5ANZ3 1-437)
T2 sequence (D5ANZ2 1-191 partner): T1 sequence (D5ANZ2 1-191 partner)
T2 sequence (D5ANZ4 22-279 partner): T1 sequence (D5ANZ4 22-279 partner)

[4] = target: E295V mutant cyt bc1 (Rhodobacter capsulatus, UniProt D5ANZ3, E295V); format: binding
[5] = target: bovine cyt bc1; settings: cited from earlier work
[6] = target: purified R. capsulatus cyt b E295V mutant cyt bc1 (Rhodobacter capsulatus, UniProt D5ANZ3, E295V); assay: Zn^2+ inhibition kinetics of DBH2:cyt c reductase activity, E295V mutant enzyme; format: biochemical
[7] = target: bovine cyt bc1; settings: cited from earlier work; remark: listed apart in the source
[8] = target: T3, wild-type cyt bc1 (Rhodobacter capsulatus, UniProt D5ANZ3); assay: Isothermal titration calorimetry of Zn^2+ binding, wild-type enzyme
T3 sequence (D5ANZ3 1-437): T1 sequence (D5ANZ3 1-437)
T3 sequence (D5ANZ2 1-191 partner): T1 sequence (D5ANZ2 1-191 partner)
T3 sequence (D5ANZ4 22-279 partner): T1 sequence (D5ANZ4 22-279 partner)

[9] = target: R. capsulatus E295V mutant cyt bc1 (Rhodobacter capsulatus, UniProt D5ANZ3, E295V); assay: Michaelis-Menten kinetics of DBH2:cyt c reductase, E295V mutant enzyme; format: biochemical; settings: DBH2 as substrate
[10] = target: T4, R. capsulatus wild-type cyt bc1 (Rhodobacter capsulatus, UniProt D5ANZ3); assay: Michaelis-Menten kinetics of DBH2:cyt c reductase, wild-type enzyme; format: biochemical; settings: DBH2 as substrate
T4 sequence (D5ANZ3 1-437): T1 sequence (D5ANZ3 1-437)
T4 sequence (D5ANZ2 1-191 partner): T1 sequence (D5ANZ2 1-191 partner)
T4 sequence (D5ANZ4 22-279 partner): T1 sequence (D5ANZ4 22-279 partner)
Summary of the method: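 Enzyme purified by DDM solubilisation of chromatophore membranes from respiratory-grown cells, then DEAE and Sephacryl S400 chromatography. Assay: 2.3 nM enzyme with 40 μM horse heart cyt c, 2 mM KCN and 0.1 g/L DDM in 50 mM sodium phosphate pH 7.4, stirred at 20 °C. DBH₂ in DMSO was varied from 0.5 to 40 μM. Initial cyt c reduction rate read at 550 nm over 1 min. Km and Vmax came from double-reciprocal plots and Michaelis-Menten fitting.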

[11] = E295V, blind fit, two-site model

Sequence of E295V mutant cyt bc1 (D5ANZ3 whole entry E295V, one chain of several): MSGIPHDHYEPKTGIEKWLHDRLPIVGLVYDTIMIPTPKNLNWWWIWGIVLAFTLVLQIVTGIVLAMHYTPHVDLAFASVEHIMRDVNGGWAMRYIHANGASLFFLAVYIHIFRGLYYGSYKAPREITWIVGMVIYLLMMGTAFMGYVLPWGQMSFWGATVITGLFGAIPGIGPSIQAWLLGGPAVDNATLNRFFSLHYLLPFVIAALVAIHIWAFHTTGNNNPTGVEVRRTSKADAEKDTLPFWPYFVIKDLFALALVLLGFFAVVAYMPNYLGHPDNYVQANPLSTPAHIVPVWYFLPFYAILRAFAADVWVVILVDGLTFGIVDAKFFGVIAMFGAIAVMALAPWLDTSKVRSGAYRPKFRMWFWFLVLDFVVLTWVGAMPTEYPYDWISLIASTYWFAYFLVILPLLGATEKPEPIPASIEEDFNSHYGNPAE
Sequence of R. capsulatus E295V mutant cyt bc1 (D5ANZ3 whole entry E295V, one chain of several): as above
Sequence of purified R. capsulatus cyt b E295V mutant cyt bc1 (D5ANZ3 whole entry E295V, one chain of several): as above

Q: Which Ki [1] does the source give for `[Zn+2]` [Zn^2+] here?
A: 0.9 µM

Q: What about the Ki [2] of the same compound?
A: 3 µM

Q: What about the “effect on midpoint potentials of the b-type hemes” value ([3]; wild type, 200 μM Zn^2+, oxidative titration, pH 8.0) of the same compound?
A: does not significantly affect

Q: What about the “effect on oxidation rate” value ([3]; with Zn^2+ added, +500 mV vs SHE) of the same compound?
A: remained unaffected

Q: And the “time to fully reduced samples after application of the reducing potential” value ([3]; with Zn^2+ added, −500 mV vs SHE, within 7 minutes without Zn^2+)?
A: 10 min

Q: And the n1 [4, 11]?
A: 1.97 ± 0.08

Q: And the “n2, low affinity binding sites per cyt bc1” value [4, 11]?
A: 7.1 ± 0.3

Q: What about the ΔH1 [4, 11] of the same compound?
A: -9.9 ± 0.7 kcal/mol

Q: What about the ΔH2 [4, 11] of the same compound?
A: -2.6 ± 0.3 kcal/mol

Q: And the “n2, number of low affinity sites” value ([4]; E295V, n1 = 1 fixed)?
A: 9.1 ± 0.5

Q: And the ΔH1 ([4]; E295V, n1 = 1 fixed)?
A: -28 ± 4 kcal/mol

Q: And the ΔH2 ([4]; E295V, n1 = 1 fixed)?
A: -0.9 ± 0.5 kcal/mol

Q: And the Kd ([4]; read-out: KD1 (high affinity site), E295V, two-site model with n1 = 1 fixed)?
A: 1 ± 0.36 µM

Q: What about the Kd ([4]; read-out: KD2 (low affinity sites), E295V, n1 = 1 fixed) of the same compound?
A: 3.5 ± 1.6 µM

Q: And the Kd ([4]; read-out: KD2, E295V, blind fit, two-site model)?
A: 5.81 ± 1.22 µM

Q: What about the “change of KD1 of high affinity site in E295V compared to wild type” value ([4]; unitary stoichiometry assumed) of the same compound?
A: increase by a factor of two

Q: What about the Kd ([5]; pH 7.0, first value of cell, ref [39]) of the same compound?
A: 0.1 µM

Q: And the Kd ([5]; read-out: KD (second value), second value of cell, ref [39])?
A: > 2 µM

Q: And the Ki ([6]; 40 mM Tris-HCl buffer pH 7.5, single site fit, free Zn^2+)?
A: 2.6 µM

Q: And the residual activity ([6]; [Zn^2+] > 0.2 mM)?
A: 30%

Q: And the Ki ([7]; pH 7.0, ref [39])?
A: 0.1 µM

Q: And the “Complete inhibition (Zn^2+ concentration)” value ([7]; ref [39])?
A: [Zn^2+] > 5 μM

Q: And the ΔH1 ([8]; high affinity site)?
A: -5.6 ± 0.2 kcal/mol

Q: What about the ΔH2 ([8]; lower affinity sites) of the same compound?
A: -1.4 ± 0.2 kcal/mol

Q: And the Kd ([8]; read-out: KD1 (high affinity site), two-site model)?
A: 0.5 ± 0.07 µM

Q: What about the Kd ([8]; read-out: KD2 (lower affinity sites), two-site model) of the same compound?
A: 6.8 ± 0.9 µM

Q: What about the Kd ([8]; read-out: KD (high affinity site), two-site model) of the same compound?
A: 0.5 µM

Q: What about the Kd ([8]; read-out: KD (lower affinity sites), two-site model) of the same compound?
A: 6.8 µM

Q: And the “n1, stoichiometry of high affinity site” value ([8]; sites per protein complex)?
A: 1.13 ± 0.03

Q: And the “n2, number of lower affinity binding sites” value ([8]; sites per protein complex)?
A: 3.7 ± 0.2

Q: Which “Vmax of E295V relative to wild type (fold lower)” value ([9]; steady-state) does the source give for `CCCCCCCCCCc1c(C)c(O)c(OC)c(OC)c1O` [DBH2, Decylbenzohydroquinone] here?
A: 4 fold

Q: What about the Kcat ([9]; E295V) of the same compound?
A: 34.3 ± 4.5 s⁻¹

Q: What about the Vmax ([9]; E295V) of the same compound?
A: 10.6 ± 0.4 µmol/min/mg

Q: What about the Km ([9]; E295V, purified enzyme) of the same compound?
A: 3.1 ± 0.4 µM

Q: What about the Kcat [10] of the same compound?
A: 85.2 ± 13.1 s⁻¹

Q: And the Vmax [10]?
A: 42.4 µmol/min/mg and 42.4 ± 0.8 µmol/min/mg

Q: What about the Km ([10]; purified enzyme) of the same compound?
A: 4.9 ± 0.2 µM
